Values joined by “and” are separate entries in the source; they are usually repeats but may differ in a detail not shown here. Equal entries are not always repeated.
System: Fibroblast
Assay: Multiplex assay against human fibroblast
Format: toxicity, cell-based
In short: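 Imaging took place on a CQ1 microscope at 37°C and 5% CO2 once compound had been added to live cells stained at seeding with Hoechst33342, BioTracker Green Microtubule Cytoskeleton Dye, MitoTracker Red and Annexin V Alexa Fluor 680. CellPathfinder machine-learning gating classed cells as Hoechst high-intensity objects or normal cells, classed normal cells as having healthy, pyknosed or fragmented nuclei, and classed pyknosed cells as mitotic or apoptotic. Tubulin, mitochondrial-mass and membrane-permeability phenotypes are per cents of the healthy-nucleus cells.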

[1] = 12 h, 1 µM, compound concentration 1 uM, replicate 1
[2] = 12 h, 1 µM, compound concentration 1 uM, replicate 2
[3] = 12 h, 10 µM, compound concentration 10 uM, replicate 1
[4] = 12 h, 10 µM, compound concentration 10 uM, replicate 2
[5] = 24 h, 1 µM, compound concentration 1 uM, replicate 1
[6] = 24 h, 1 µM, compound concentration 1 uM, replicate 2
[7] = 24 h, 10 µM, compound concentration 10 uM, replicate 1
[8] = 24 h, 10 µM, compound concentration 10 uM, replicate 2

C=CC(=O)Nc1cccc(Oc2nc(Nc3ccc(N4CCN(C)CC4)cc3OC)ncc2Cl)c1
Population Fragmented Nuclei (%) [1]: 28% | Population Healthy Nuclei (%) [1]: 65% | Population Hoechst High Intensity Objects (%) [1]: 24% | Population Mitochondria Different-Phenotype (%) [1]: 14% | Population Normal (%) [1]: 75% | Population Pyknosed Nuclei (%) [1]: 6% | Population Tubulin-Different-Phenotype (%) [1]: 45% | Total Cell Count [1]: 324 | Population Apoptotic (%) [2]: 60% | Population Fragmented Nuclei (%) [2]: 44% | Population Healthy Nuclei (%) [2]: 48% | Population Hoechst High Intensity Objects (%) [2]: 23% | Population Membrane Permeable-Phenotype (%) [2]: 5% | Population Mitochondria Different-Phenotype (%) [2]: 26% | Population Mitotic Cells (%) [2]: 40% | Population Normal (%) [2]: 76% | Population Pyknosed Nuclei (%) [2]: 7% | Population Tubulin-Different-Phenotype (%) [2]: 64% | Total Cell Count [2]: 92 | Population Apoptotic (%) [3]: 62% | Population Fragmented Nuclei (%) [3]: 39% | Population Healthy Nuclei (%) [3]: 42% | Population Hoechst High Intensity Objects (%) [3]: 15% | Population Membrane Permeable-Phenotype (%) [3]: 7% | Population Mitochondria Different-Phenotype (%) [3]: 2% | Population Mitotic Cells (%) [3]: 37% | Population Normal (%) [3]: 84% | Population Pyknosed Nuclei (%) [3]: 18% | Population Tubulin-Different-Phenotype (%) [3]: 10% | Total Cell Count [3]: 237 | Population Apoptotic (%) [4]: 20% | Population Fragmented Nuclei (%) [4]: 57% | Population Healthy Nuclei (%) [4]: 34% | Population Hoechst High Intensity Objects (%) [4]: 36% | Population Membrane Permeable-Phenotype (%) [4]: 18% | Population Mitochondria Different-Phenotype (%) [4]: 4% | Population Mitotic Cells (%) [4]: 80% | Population Normal (%) [4]: 64% | Population Pyknosed Nuclei (%) [4]: 7% | Population Tubulin-Different-Phenotype (%) [4]: 18% | Total Cell Count [4]: 100 | Population Apoptotic (%) [5]: 61% | Population Fragmented Nuclei (%) [5]: 29% | Population Healthy Nuclei (%) [5]: 60% | Population Hoechst High Intensity Objects (%) [5]: 47% | Population Membrane Permeable-Phenotype (%) [5]: 1% | Population Mitochondria Different-Phenotype (%) [5]: 26% | Population Mitotic Cells (%) [5]: 38% | Population Normal (%) [5]: 52% | Population Pyknosed Nuclei (%) [5]: 9% | Population Tubulin-Different-Phenotype (%) [5]: 38% | Total Cell Count [5]: 265 | Population Apoptotic (%) [6]: 66% | Population Fragmented Nuclei (%) [6]: 31% | Population Healthy Nuclei (%) [6]: 56% | Population Hoechst High Intensity Objects (%) [6]: 37% | Population Membrane Permeable-Phenotype (%) [6]: 7% | Population Mitochondria Different-Phenotype (%) [6]: 48% | Population Mitotic Cells (%) [6]: 33% | Population Normal (%) [6]: 62% | Population Pyknosed Nuclei (%) [6]: 12% | Population Tubulin-Different-Phenotype (%) [6]: 70% | Total Cell Count [6]: 77 | Population Apoptotic (%) [7]: 70% | Population Fragmented Nuclei (%) [7]: 33% | Population Healthy Nuclei (%) [7]: 50% | Population Hoechst High Intensity Objects (%) [7]: 19% | Population Membrane Permeable-Phenotype (%) [7]: 3% | Population Mitochondria Different-Phenotype (%) [7]: 4% | Population Mitotic Cells (%) [7]: 30% | Population Normal (%) [7]: 80% | Population Pyknosed Nuclei (%) [7]: 16% | Population Tubulin-Different-Phenotype (%) [7]: 10% | Total Cell Count [7]: 231 | Population Apoptotic (%) [8]: 0% | Population Fragmented Nuclei (%) [8]: 61% | Population Healthy Nuclei (%) [8]: 35% | Population Hoechst High Intensity Objects (%) [8]: 29% | Population Membrane Permeable-Phenotype (%) [8]: 4% | Population Mitochondria Different-Phenotype (%) [8]: 9% | Population Mitotic Cells (%) [8]: 100% | Population Normal (%) [8]: 70% | Population Pyknosed Nuclei (%) [8]: 3% | Population Tubulin-Different-Phenotype (%) [8]: 14% | Total Cell Count [8]: 85

CNC(=O)Nc1ccc2c(c1)[C@@]1(CC2)OC(=O)N(CC(=O)N(Cc2ccc(F)cc2)[C@@H](C)C(F)(F)F)C1=O [A-486]
Population Apoptotic (%) [1]: 68% | Population Fragmented Nuclei (%) [1]: 21% | Population Healthy Nuclei (%) [1]: 60% | Population Hoechst High Intensity Objects (%) [1]: 9% | Population Membrane Permeable-Phenotype (%) [1]: 31% | Population Mitochondria Different-Phenotype (%) [1]: 4% | Population Mitotic Cells (%) [1]: 31% | Population Normal (%) [1]: 90% | Population Pyknosed Nuclei (%) [1]: 18% | Population Tubulin-Different-Phenotype (%) [1]: 55% | Total Cell Count [1]: 291 | Population Apoptotic (%) [2]: 75% | Population Fragmented Nuclei (%) [2]: 57% | Population Healthy Nuclei (%) [2]: 21% | Population Hoechst High Intensity Objects (%) [2]: 34% | Population Membrane Permeable-Phenotype (%) [2]: 41% | Population Mitochondria Different-Phenotype (%) [2]: 8% | Population Mitotic Cells (%) [2]: 25% | Population Normal (%) [2]: 65% | Population Pyknosed Nuclei (%) [2]: 21% | Population Tubulin-Different-Phenotype (%) [2]: 91% | Total Cell Count [2]: 87 | Population Apoptotic (%) [3]: 55% | Population Fragmented Nuclei (%) [3]: 24% | Population Healthy Nuclei (%) [3]: 61% | Population Hoechst High Intensity Objects (%) [3]: 14% | Population Membrane Permeable-Phenotype (%) [3]: 7% | Population Mitochondria Different-Phenotype (%) [3]: 5% | Population Mitotic Cells (%) [3]: 45% | Population Normal (%) [3]: 85% | Population Pyknosed Nuclei (%) [3]: 14% | Population Tubulin-Different-Phenotype (%) [3]: 7% | Total Cell Count [3]: 160 | Population Apoptotic (%) [4]: 33% | Population Fragmented Nuclei (%) [4]: 57% | Population Healthy Nuclei (%) [4]: 37% | Population Hoechst High Intensity Objects (%) [4]: 29% | Population Membrane Permeable-Phenotype (%) [4]: 15% | Population Mitochondria Different-Phenotype (%) [4]: 10% | Population Mitotic Cells (%) [4]: 66% | Population Normal (%) [4]: 70% | Population Pyknosed Nuclei (%) [4]: 5% | Population Tubulin-Different-Phenotype (%) [4]: 45% | Total Cell Count [4]: 77 | Population Apoptotic (%) [5]: 56% | Population Fragmented Nuclei (%) [5]: 23% | Population Healthy Nuclei (%) [5]: 59% | Population Hoechst High Intensity Objects (%) [5]: 14% | Population Membrane Permeable-Phenotype (%) [5]: 17% | Population Mitochondria Different-Phenotype (%) [5]: 6% | Population Mitotic Cells (%) [5]: 43% | Population Normal (%) [5]: 85% | Population Pyknosed Nuclei (%) [5]: 17% | Population Tubulin-Different-Phenotype (%) [5]: 46% | Total Cell Count [5]: 300 | Population Apoptotic (%) [6]: 71% | Population Fragmented Nuclei (%) [6]: 63% | Population Healthy Nuclei (%) [6]: 23% | Population Hoechst High Intensity Objects (%) [6]: 33% | Population Membrane Permeable-Phenotype (%) [6]: 50% | Population Mitochondria Different-Phenotype (%) [6]: 16% | Population Mitotic Cells (%) [6]: 28% | Population Normal (%) [6]: 66% | Population Pyknosed Nuclei (%) [6]: 13% | Population Tubulin-Different-Phenotype (%) [6]: 66% | Total Cell Count [6]: 78 | Population Apoptotic (%) [7]: 60% | Population Fragmented Nuclei (%) [7]: 30% | Population Healthy Nuclei (%) [7]: 53% | Population Hoechst High Intensity Objects (%) [7]: 14% | Population Membrane Permeable-Phenotype (%) [7]: 12% | Population Mitochondria Different-Phenotype (%) [7]: 1% | Population Mitotic Cells (%) [7]: 39% | Population Normal (%) [7]: 85% | Population Pyknosed Nuclei (%) [7]: 15% | Population Tubulin-Different-Phenotype (%) [7]: 8% | Total Cell Count [7]: 177 | Population Apoptotic (%) [8]: 100% | Population Fragmented Nuclei (%) [8]: 56% | Population Healthy Nuclei (%) [8]: 40% | Population Hoechst High Intensity Objects (%) [8]: 38% | Population Membrane Permeable-Phenotype (%) [8]: 25% | Population Mitochondria Different-Phenotype (%) [8]: 0% | Population Mitotic Cells (%) [8]: 0% | Population Normal (%) [8]: 61% | Population Pyknosed Nuclei (%) [8]: 4% | Population Tubulin-Different-Phenotype (%) [8]: 10% | Total Cell Count [8]: 81

CNCc1ccccc1-c1csc([C@@H](C)Nc2nc(C)nc3cc(OC)c(OC)cc23)c1 [BAY-293]
Population Apoptotic (%) [3]: 45% and 52% | Population Fragmented Nuclei (%) [3]: 29% and 38% | Population Healthy Nuclei (%) [3]: 45% and 27% | Population Membrane Permeable-Phenotype (%) [3]: 11% and 24% | Population Mitotic Cells (%) [3]: 54% and 47% | Population Normal (%) [3]: 58% and 87% | Population Pyknosed Nuclei (%) [3]: 24% and 33% | Population Apoptotic (%) [4]: 83% and 66% | Population Fragmented Nuclei (%) [4]: 50% and 52% | Population Healthy Nuclei (%) [4]: 17% and 31% | Population Hoechst High Intensity Objects (%) [4]: 34% and 42% | Population Membrane Permeable-Phenotype (%) [4]: 20% and 8% | Population Mitotic Cells (%) [4]: 16% and 33% | Population Normal (%) [4]: 65% and 57% | Population Pyknosed Nuclei (%) [4]: 32% and 16% | Population Tubulin-Different-Phenotype (%) [4]: 50% and 30% | Population Apoptotic (%) [7]: 89% and 38% | Population Fragmented Nuclei (%) [7]: 36% and 23% | Population Hoechst High Intensity Objects (%) [7]: 16% and 40% | Population Membrane Permeable-Phenotype (%) [7]: 11% and 4% | Population Normal (%) [7]: 83% and 59% | Population Pyknosed Nuclei (%) [7]: 56% and 28% | Population Tubulin-Different-Phenotype (%) [7]: 22% and 14% | Population Apoptotic (%) [8]: 66% and 90% | Population Fragmented Nuclei (%) [8]: 52% and 60% | Population Hoechst High Intensity Objects (%) [8]: 44% | Population Normal (%) [8]: 55% | Population Pyknosed Nuclei (%) [8]: 10% and 27% | Population Tubulin-Different-Phenotype (%) [8]: 38% and 20%

Cc1cc(NC(=O)c2cccc(S(F)(F)(F)(F)F)c2)cc(-n2ccn3nc(-c4cccnc4)cc23)c1 [BAY-309]
Population Apoptotic (%) [3]: 72% and 60% | Population Fragmented Nuclei (%) [3]: 29% and 25% | Population Healthy Nuclei (%) [3]: 45% and 52% | Population Hoechst High Intensity Objects (%) [3]: 11% and 13% | Population Mitochondria Different-Phenotype (%) [3]: 16% and 14% | Population Mitotic Cells (%) [3]: 27% and 39% | Population Normal (%) [3]: 88% and 86% | Population Pyknosed Nuclei (%) [3]: 25% and 22% | Total Cell Count [3]: 260 and 213 | Population Apoptotic (%) [4]: 54% and 62% | Population Fragmented Nuclei (%) [4]: 66% and 44% | Population Healthy Nuclei (%) [4]: 20% and 40% | Population Hoechst High Intensity Objects (%) [4]: 29% and 31% | Population Membrane Permeable-Phenotype (%) [4]: 16% and 20% | Population Mitochondria Different-Phenotype (%) [4]: 33% and 35% | Population Mitotic Cells (%) [4]: 45% and 37% | Population Normal (%) [4]: 70% and 68% | Population Pyknosed Nuclei (%) [4]: 12% and 16% | Population Tubulin-Different-Phenotype (%) [4]: 50% and 80% | Total Cell Count [4]: 122 and 73 | Population Apoptotic (%) [7]: 80% and 62% | Population Fragmented Nuclei (%) [7]: 24% and 21% | Population Healthy Nuclei (%) [7]: 47% and 56% | Population Hoechst High Intensity Objects (%) [7]: 16% and 15% | Population Mitotic Cells (%) [7]: 19% and 37% | Population Normal (%) [7]: 83% and 84% | Population Pyknosed Nuclei (%) [7]: 28% and 21% | Population Tubulin-Different-Phenotype (%) [7]: 83% and 28% | Total Cell Count [7]: 241 and 216 | Population Apoptotic (%) [8]: 60% and 90% | Population Fragmented Nuclei (%) [8]: 66% and 57% | Population Healthy Nuclei (%) [8]: 20% and 26% | Population Hoechst High Intensity Objects (%) [8]: 36% and 25% | Population Membrane Permeable-Phenotype (%) [8]: 11% and 0% | Population Mitochondria Different-Phenotype (%) [8]: 29% and 22% | Population Normal (%) [8]: 63% and 75% | Population Pyknosed Nuclei (%) [8]: 12% and 15% | Population Tubulin-Different-Phenotype (%) [8]: 41% | Total Cell Count [8]: 128 and 92
